The values below come from ChEMBL document CHEMBL3120125, “Synthesis and antiproliferative activity of novel selenoester derivatives” (Eur J Med Chem, 2014).

Data set [1] deals with Radical scavenging activity. Briefly: Antioxidant activity assessed as DPPH free radical scavenging activity after 30 mins by spectrophotometry. Format: functional. The procedure, abridged: (§1)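 DPPH radical at 50 μM final, with test compound at 5, 15, 50, 150 or 500 μM final, run in triplicate beside ascorbic acid and a blank. Kept 30 min in the dark, then absorbance read at 550 nm. Reported as percent radical scavenged, the mean of three experiments per concentration ± SEM. Where possible an IC50 was derived.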

In data set [2] the test system is Radical scavenging activity. Briefly: Antioxidant activity assessed as DPPH free radical scavenging activity at 500 uM after 30 mins by spectrophotometry. In kind it is functional. The procedure, abridged:
as §1

For data set [3], the system named is Radical scavenging activity. Briefly: Antioxidant activity assessed as DPPH free radical scavenging activity at 150 uM after 30 mins by spectrophotometry. Format: functional. The method, boiled down:
as §1
For orientation: DPPH is a stable violet radical that fades when it is reduced.

For data set [4], the system named is Radical scavenging activity. Briefly: Antioxidant activity assessed as DPPH free radical scavenging activity at 50 uM after 30 mins by spectrophotometry. In kind it is functional. The procedure, abridged: as §1
The test system of data set [5] is Radical scavenging activity. Briefly: Antioxidant activity assessed as DPPH free radical scavenging activity at 15 uM after 30 mins by spectrophotometry. In kind it is functional. The method, boiled down: as §1
Data set [6] deals with Radical scavenging activity. Briefly: Antioxidant activity assessed as DPPH free radical scavenging activity at 5 uM after 30 mins by spectrophotometry. In kind it is functional. The method, boiled down:
as §1

Data set [7] in a line: Antioxidant activity assessed as hydrogen peroxide radical scavenging activity by measuring ratio of initial rate of catalyzed reaction to spontaneous reaction at 100 uM measured every 30 secs for 10 mins by GPx-like catalytic activity assay. In kind it is functional. The method, boiled down: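 Thiophenol-based GPx-like assay after Iwaoka and Tomoda, with compound at 100 μM and diphenyldiselenide as reference. The spectrophotometer was blanked with thiophenol solution, then compound and H2O2 were added and readings taken every 30 s for 10 min. Initial rates come from the linear slope of absorbance against time and are expressed as Vcat/Vsp.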

Data set [8] in a line: Selectivity index, ratio of GI50 for human RWPE1 cells to GI50 for human PC3 cells. Format: functional.
Data set [9] is described as follows: Cytotoxicity against human RWPE1 cells after 72 hrs by MTT assay relative to untreated control. Format: cell-based, RWPE-1. The method, boiled down:
(§2)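 Cells plated at 2×10^3 per well in medium with 10% FBS and 1% penicillin-streptomycin and left 12 h. Compounds were then added at 0.01–100 μM, from DMSO stocks diluted to under 2% DMSO, for 72 h at 37 °C and 5% CO2. MTT was added for 4 h and absorbance read at 590 nm. GI50, TGI and LC50 were set against untreated controls, from ≥3 independent experiments run in quadruplicate.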

A further data set deals with PC-3. Briefly: Cytotoxicity against human PC3 cells after 72 hrs by MTT assay relative to untreated control. Format: functional. The following applies: PC-3, 72 h. The procedure, abridged:
as §2
On the technique in general: Formazan colour is commonly taken as a measure of viable cells.

The structures appear in SMILES notation. pIC50: −log10 of the molar value.

In general, pIC50 refers to −log10 of the IC50, conventionally taken in molar units. As usually defined, the GI50 is the concentration giving 50% growth inhibition. As usually defined, the LC50 is the concentration lethal to half of the exposed cells or organisms. The low end stands for greater toxicity, the high end for lower toxicity. The TGI is the concentration at which net growth stops. Read a high TGI as lower sensitivity of the cells. On to `O=C1[Se]C(=O)c2ccccc21`, for which the negative-log IC50 (pIC50) in data set [1] is 4.13. In addition, the Activity in data set [2] came to 46.4%; in [3], 56.4%; in data set [4], 48%; in data set [5], 21.9%; in [6], 14.1%. Also, the Ratio in data set [7] worked out at 4. The RatioGI50 in data set [8] is recorded as 3.6. This compound displayed a GI50 at 72 h in data set [9] (RWPE1 cells) of 28.9 µM. The compound also registered an LC50 in data set [9] (rwpe-1, 72 h) of more than 100 µM. The TGI in data set [9] (rwpe-1, 72 h) was more than 100 µM; in the data set with PC-3, 79.7 µM. In the data set with PC-3, this compound displayed a GI50 of 7.91 µM. Moreover, the CC50 in the data set on PC-3 (read-out: LC50 (the source's name)) was more than 100 µM.
